Rows were chosen to be rich in hits. Some 4.2% of all compounds tested hit in one or more screens of this group.
CHO parental Ca: signal in parental CHO cells, OX1R antagonist counter-screen; inhibition, % at 5.6 µM; parental CHO-K1, ATP-induced calcium, Fluo-8 fluorescence; 330,000 tested, 0.63% active;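 active means inhibition above that plate's mean sample inhibition plus 3 SD, cut at about 26% in these data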;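 further: 0% = ATP-challenged DMSO wells and 100% = DMSO wells without ATP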
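Test system: parental CHO cells; detection: calcium-sensitive Fluo-8 fluorescence; evaluation: percent inhibition of calcium signal; also added: ATP as calcium-mobilizing challenge; repeats: one well per compound; control set: ATP-challenged DMSO wells low, unchallenged DMSO wells high; compound: single nominal dose of 5.6 µM per compound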
OX1R antag-1: blocks the human orexin 1 receptor; O43613; CHO/OX1R cells, Fluo-8 calcium fluorescence, orexin A; inhibition, % at 5 µM; 330,000 tested, 0.43% active;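 active means inhibition above its plate's threshold, mean inhibition of all tested compounds on the plate plus 3 SD, cut at about 37% in these data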;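 further: 0% = orexin A challenge wells and 100% = SB-334867-A antagonist wells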
TAAR1 agonist: agonists of human TAAR1 | Q96RJ0 | CHO RD-HGA16 TAAR1, Fluo-8 calcium fluorescence; vehicle wells 0%, saturating PEA agonist 100% | activation, % at 3 µM | 360,000 tested, 0.99% active | AID 624467;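 active means activation above the mean activation of all test compounds in the run plus 3 SD, cut at about 38% in these data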
Target sequence (Q96RJ0 whole entry, looked up): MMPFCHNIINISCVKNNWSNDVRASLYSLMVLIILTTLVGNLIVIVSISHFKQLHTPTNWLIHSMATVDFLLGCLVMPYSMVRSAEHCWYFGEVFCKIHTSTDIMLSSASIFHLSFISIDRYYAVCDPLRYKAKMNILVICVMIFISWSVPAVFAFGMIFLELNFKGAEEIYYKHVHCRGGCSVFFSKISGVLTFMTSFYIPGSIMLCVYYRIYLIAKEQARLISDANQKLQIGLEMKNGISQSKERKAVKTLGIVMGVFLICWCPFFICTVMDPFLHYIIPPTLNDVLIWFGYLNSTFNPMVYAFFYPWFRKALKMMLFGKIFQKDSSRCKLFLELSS
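Assay system: CHO-derived RD-HGA16 cells with stable Gα16 and human TAAR1; timing: 17-24 h seeding, 75 min 37 °C dye, 30 min RT; read-out: % activation from peak over basal fluorescence ratio, DMSO-to-PEA scaled; measured by: kinetic Fluo-8 calcium fluorescence; benchmarks: low control DMSO, high control PEA (EC100); doses: 3 µM single concentration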
TAAR1 antagonist: antagonists of human TAAR1 | 360,000 tested, 1.5% active | inhibition, % at 3 µM | AID 624466 | CHO RD-HGA16 TAAR1, Fluo-8 calcium fluorescence, antagonist;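 active means inhibition above a per-plate cutoff, the mean inhibition of test compounds on that plate plus 3 SD, cut at about 49% in these data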;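 further: 0% = DMSO plus EC80 beta-PEA response and 100% = DMSO alone without agonist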
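Test system: CHO RD-HGA16 cells bearing hTAAR1 | Reagent: β-PEA, EC80 | Compound dosing: 3 µM, single point | Schedule: Dye loading 75 min at 37 °C, then 30 min room temperature | Signal: Calcium fluorescence with Fluo-8 | Evaluation: Percent inhibition of PEA-evoked calcium signal, max/basal emission ratio | Control set: DMSO-only wells and EC80 β-PEA-stimulated wells | Repeats: Singlicate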
GalR3 antag: antagonists of human GalR3. O60755. HEK293 GalR3-CNG cAMP membrane potential fluorescence; galR3 body fused to GalR1 C-terminus. inhibition, % at 3 µM. 360,000 tested, 0.44% active;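 active means inhibition above the screen-wide average plus 3 SD, cut at about 13% in these data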;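 further: forskolin and galanin both at EC90 stimulate the cells; cAMP rise reported by CNG channel membrane potential dye signal; 0% = forskolin plus galanin with DMSO and 100% = forskolin alone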
Target sequence (O60755 1-299 limits assumed): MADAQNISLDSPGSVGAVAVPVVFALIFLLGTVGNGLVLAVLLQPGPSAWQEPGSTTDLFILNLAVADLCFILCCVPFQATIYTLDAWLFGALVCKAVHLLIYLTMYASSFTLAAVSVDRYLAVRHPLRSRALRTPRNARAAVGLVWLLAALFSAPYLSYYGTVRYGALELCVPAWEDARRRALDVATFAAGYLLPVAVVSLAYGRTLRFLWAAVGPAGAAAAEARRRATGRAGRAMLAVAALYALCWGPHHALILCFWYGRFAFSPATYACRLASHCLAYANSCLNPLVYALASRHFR
OX1R antag-2: blocks the human orexin 1 receptor; OX1R-expressing cells, FRET antagonist read-out; inhibition, % at 6.6 µM; 330,000 tested, 1.8% active; AID 485270; in the data active means inhibition mostly above about 38%, no sharp cut-off; inactive means mostly below about 40%;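 further: 0% = agonist challenge alone and 100% = reference antagonist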
Starred values were filed as active, the others as inactive; / = not tested or not shown.

SMILES | CHO parental Ca | OX1R antag-1 | TAAR1 agonist | TAAR1 antagonist | GalR3 antag | OX1R antag-2
CCC1Sc2ccc(S(=O)(=O)CCC(=O)Nc3ccc(NC(C)=O)cc3)cc2NC1=O (stereo unspecified) | -9 | -17 | 0 | -4 | -5 | -4
CSc1nnc(C)c(/C=C/Nc2ccc(F)cc2)n1 | -2 | -18 | 68* | 32 | -2 | 23
COCCn1c(-c2ccccc2)csc1=Nc1cccnc1 | -19 | -31 | 9 | 17 | -8 | 29
Cc1ccsc1C1C=C(c2cccc(Br)c2)Nc2ncnn21 (stereo unspecified) | -15 | 45* | / | / | / | 51
O=S(=O)(Nc1nc2ccccc2nc1Nc1ccc2c(c1)OCO2)c1ccc(F)cc1 | -6 | 0 | 0 | 13 | 1 | 16
CC(C)(C)c1ccc(-n2nc(C#N)c(Cl)cc2=O)cc1 | / | / | 13 | 97* | -9 | /
Cc1nn(-c2ccccc2)c(C)c1NC(=O)COC(=O)c1cccc(OC(F)F)c1 | -1 | -17 | 15 | 55* | 1 | 13
O/N=C(/Cc1ccccn1)c1ccccc1 | -7 | -11 | 9 | 13 | 0 | 3
Cc1nn(C)c(-c2n[nH]c(=S)n2-c2ccccc2)c1Cl | -5 | -8 | 12 | -4 | -1 | 13
CSc1ccccc1NC(=O)c1ccoc1C | -11 | -19 | 4 | 18 | -4 | 12
O=[N+]([O-])c1ccc(N=NN(CCO)CCO)cc1 | -1 | 1 | 3 | 4 | -5 | 47*
COc1cccc(C2c3c(-c4cc(Cl)c(C)cc4O)n[nH]c3C(=O)N2Cc2cccnc2)c1 (stereo unspecified) | -33 | -25 | 5 | -29 | 12 | 7
CCOC(=O)C1=NN(C(=O)Cc2ccccc2)C(O)(c2ccc(Cl)cc2)C1 (stereo unspecified) | -6 | -20 | 11 | -24 | -2 | 13
Cc1ccc(NS(=O)(=O)c2ccc(C(=O)N3CCCN(C)CC3)cc2)cc1 | -7 | -10 | 4 | 3 | -4 | 16
CS(=O)(=O)c1sc(C#N)c2c1C(=O)CC(c1ccccc1)C2 (stereo unspecified) | 53* | 92* | 4 | 73* | -1 | 46*
Cc1nn(-c2ccccc2)c(C)c1NC(=O)COC(=O)c1ccccc1 | -12 | -7 | 6 | 12 | -1 | 2
COc1ccc(-c2ccc(C(=O)Nc3cccc(NS(C)(=O)=O)c3)c3occc23)c(C)c1 | / | / | 3 | 71* | -6 | /
CC(OC(=O)CN1C(=O)C2CC=CCC2C1=O)C(=O)Nc1ccc(F)cc1Cl (stereo unspecified) | -8 | -7 | 1 | -13 | 2 | 7
Cc1cc(OCC(=O)NC2CC(C)(C)NC(C)(C)C2)c2c(C)c(C)c(=O)oc2c1 | -6 | -7 | 1 | -9 | -1 | 5
O=C(N/N=C/c1ccc([N+](=O)[O-])o1)c1cn(-c2ccccc2)nc1-c1ccc(Cl)cc1 | -5 | -13 | 4 | -5 | 0 | 16
O=[N+]([O-])c1cccc(C2Nc3ccccc3CO2)c1 (stereo unspecified) | / | / | 0 | -8 | -4 | /
Cc1ccc(S(=O)(=O)N2CCOCC2)cc1C(=O)OCC(=O)NC1CCCCC1 | / | / | 1 | 7 | 2 | /
c1cc2c(cc1C1CCCCC1)c1c3n2CCCNC3CCC1 (stereo unspecified) | 14 | 22 | 43* | 35 | -8 | 3
Cc1cc(C)n(C(=O)/C(C#N)=N/Nc2cc(Cl)cc(Cl)c2)n1 | 75* | 59* | / | / | / | 59*
Cc1ccc(S(=O)(=O)N2CC3(O)CN(C(=O)OC(C)C)N(C(=O)OC(C)C)CC3(OC(=O)NC3CCCC3)C2)cc1 (stereo unspecified) | / | / | 6 | 49* | -6 | /
SMILES | CHO parental Ca | OX1R antag-1 | TAAR1 agonist | TAAR1 antagonist | GalR3 antag | OX1R antag-2
CC1(C)Cc2cccc(OCC(=O)Nc3ccccc3F)c2O1 | -20 | -33 | 3 | -10 | -1 | 15
COc1ccc(CCNC(=O)Cn2nc(C)c3c(C)n(-c4ccccc4)nc3c2=O)c(OC)c1 | -36 | -40 | -2 | -18 | 3 | 11
c1ccc(OCc2nnc(-c3ccccc3)o2)cc1 | -9 | -3 | -2 | -6 | -3 | 13
CCc1ccc(C(=O)Nc2nnn(CC)n2)cc1 | -6 | -13 | / | / | / | 0
O=C(O)c1ccc(Nc2nc(-c3ccccc3)cs2)cc1 | 3 | 22 | 38* | 28 | -2 | 5
Cc1ccc(O)c(C(=O)c2cc(C#N)c(=O)n(-c3nccs3)c2)c1 | 30 | 30 | 51* | 48 | -4 | 7
CCCCn1nnc(NC(=O)c2ccc([N+](=O)[O-])cc2Cl)n1 | -3 | -15 | 5 | -28 | -5 | 64*
COC(=O)C1=C(C)NC(=O)/C1=C\c1cc(C)n(-c2cccc(C)c2)c1C | -6 | -11 | 4 | 18 | 0 | 16
C[C@H]1O[C@@H](O[C@H]2[C@@H](O)C[C@H](O[C@H]3[C@@H](O)C[C@H](O[C@H]4CC[C@@]5(C)[C@H](CC[C@@H]6[C@@H]5C[C@@H](O)[C@]5(C)[C@@H](C7=CC(=O)OC7)CC[C@]65O)C4)O[C@@H]3C)O[C@@H]2C)C[C@H](O)[C@@H]1O | -9 | -5 | 1 | -6 | 23* | 8
O=C(NCCCn1ccnc1)c1nc(Cn2cc(Br)cn2)no1 | 4 | -5 | 0 | 2 | -9 | 11
Cc1ccc(-n2nc(C(=O)O)c(C)c(C#N)c2=O)cc1Cl | -11 | -27 | -1 | -29 | -9 | 51*
Cc1cc(C)c(CSc2ncc(-c3ccc([N+](=O)[O-])cc3)[nH]2)c(C)c1 | 40* | 40* | 7 | 60* | -1 | 91*
CC1=C(C(=O)OCc2ccccc2)C(c2ccccc2)NC(=O)N1CCCCCC(=O)O (stereo unspecified) | -19 | -37 | 5 | 12 | -1 | 25
CCOc1ccc(-c2c(C(=O)N/N=C/c3c[nH]c4ccccc34)nnn2-c2nonc2N)cc1 | 17 | 16 | 4 | 53* | -8 | 23
CCC(=O)NCCSc1c[nH]c2ccccc12 | -4 | -1 | 5 | 0 | 5 | 8
CCN1C(=O)[C@H]2[C@@H](c3ccc(C)cc3)N3C(=O)N(c4ccccc4)C(=O)[C@@]3(Cc3ccc(Cl)cc3)[C@H]2C1=O | -14 | -44 | / | / | / | 63*
Cc1ccc(C(=O)N/C(=C/c2ccc(-c3cc(C(F)(F)F)ccc3Cl)o2)C(=O)NCc2cccnc2)cc1 | -15 | 34 | -1 | 10 | -3 | 36*
COC(=O)CC1=C(C(=O)OC)C(c2cc(OC)c(OC)cc2OC)C(C#N)=C(N)O1 (stereo unspecified) | -7 | -19 | 3 | -8 | -5 | 12
Cc1ccc(NS(=O)(=O)c2cc(Br)cnc2N)c(Cl)c1 | -21 | -14 | 1 | -13 | -6 | 13
COc1cc(CNC2CCCCCCC2)cc(Cl)c1OC | -29 | -22 | 8 | -7 | -12 | 16
CN(C)S(=O)(=O)c1cccc(COC(=O)c2ccc3c(c2)OCO3)c1 | -7 | -9 | 2 | 22 | 0 | 22
